Test results: ChEMBL document CHEMBL5150070, “Tricyclic SpiroLactams Kill Mycobacteria In Vitro and In Vivo by Inhibiting Type II NADH Dehydrogenases” (J Med Chem, 2022)

Columns and labels:
[1] = tested on: Mycobacterium tuberculosis; test: Antimycobacterial activity against Mycobacterium tuberculosis H37Rv infected in human A-THP1 macrophages assessed as viability of infected macrophages incubated for 96 hrs by fluorescence microplate assay; format: functional, organism-based
Method in brief: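 THP-1 cells differentiated with 50 ng/mL PMA for 72 h, infected with log-phase H37Rv (MOI 10, 2 h), and extracellular bacteria killed with 50 µg/mL amikacin for 1 h. Cells detached and seeded at 5×10⁵/mL in RPMI-10% FBS with PMA onto pre-dispensed compound, 96 h at 37°C, 5% CO₂. Macrophage viability by 0.05% resazurin fluorescence.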

[2] = tested on: Mycobacterium tuberculosis; test: Bactericidal activity against Non-replicating Mycobacterium tuberculosis ss18b-lux model assessed as decrease in luminescence at 10 to 10000 nM; format: functional, organism-based; conditions: dose 10-10000 nM, TDE = time-dependent effect
Method in brief: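 Non-replicating streptomycin-starved 18b-lux (14-day starvation) diluted to OD600 0.15 in white 96-well plates with compound and incubated at 37°C. Luminescence read on days 1, 2, 5 and 7 and expressed relative to no-antibiotic controls (n ≥ 3).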

[3] = tested on: Mycobacterium tuberculosis; test: Bactericidal activity against Non-replicating Mycobacterium tuberculosis ss18b-lux assessed as decrease in colony forming unit measured at 0.6 uM after 1 weeks; format: functional
Method in brief: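 Streptomycin-dependent 18b-lux starved of streptomycin for 14 days (OD600 reset to 0.2 on days 7 and 13) to become non-replicating. Diluted to OD600 0.15 on dispensed compound and held at 37°C. On day 7, active wells plated on 7H11-OADC with 50 µg/mL streptomycin and incubated up to 8 weeks for cfu.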

CO[C@H]1/C=C/O[C@@]2(C)Oc3c(C)c(O)c4c(O)c(c(/C=N/N5CCN(C)CC5)c(O)c4c3C2=O)NC(=O)/C(C)=C\C=C\[C@H](C)[C@H](O)[C@@H](C)[C@@H](O)[C@@H](C)[C@H](OC(C)=O)[C@@H]1C [RIFAMPIN]
IC50 [1]: 91 nM | Activity [2]: Tde | Activity [3]: 1 log10CFU
